Experiments:
KB [1] = assay: Cytotoxicity against human KB cells at 10 uM; assay type: cell-based
Streptococcus pneumoniae [2] = assay: Antibacterial activity against Streptococcus pneumoniae ATCC 6303 after 18 hrs by broth microdilution method; assay type: functional; details: ATCC 6303, 18 h
Summary of the method: (§1)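 MIC by broth microdilution per ISO 20776-1:2006 and CLSI M07-A8. Inoculum 10^6 cfu/ml in Mueller-Hinton broth […]. Compound serially diluted, final 2 to 128 ug/ml, duplicate rows, no-drug growth control. Read after 18 h at 37 °C as lowest concentration fully inhibiting visible growth. At least two experiments.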

MRC5 [3] = assay: Cytotoxicity against human MRC5 cells at 1 uM; assay type: cell-based; details: mrc5, 1 µM
Acinetobacter baumannii = assay: microbe, parasite or virus in culture; details: ATCC 19606 = CIP 70.34 = JCM 6841, 18 h
Staphylococcus aureus [4] = assay: Antibacterial activity against Staphylococcus aureus ATCC 6538 after 18 hrs by broth microdilution method; assay type: functional; details: ATCC 6538, 18 h
Summary of the method: (§2)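 MIC by broth microdilution per ISO 20776-1:2006 and CLSI M07-A8. Inoculum 10^6 cfu/ml in Mueller-Hinton broth with compound serially diluted, final concentrations 2 to 128 ug/ml, duplicate rows, no-drug growth control. Incubation 18 h at 37 °C. MIC taken as lowest concentration giving complete inhibition of visible growth. Each compound tested at least twice.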

Streptococcus pneumoniae [5] = assay: Antibacterial activity against Streptococcus pneumoniae ATCC 49619 after 18 hrs by broth microdilution method; assay type: functional; details: ATCC 49619, 18 h; summary of the method: as §1
Staphylococcus aureus [6] = assay: Antibacterial activity against methicillin-resistant Staphylococcus aureus ATCC 33592 after 18 hrs by broth microdilution method; assay type: functional; details: ATCC 33592, 18 h
Summary of the method: (§3)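 Broth microdilution following ISO 20776-1:2006 and CLSI M07-A8, in Mueller-Hinton broth. Inoculum was 10^6 cfu/ml, with compound serial dilutions spanning 2 to 128 ug/ml and a compound-free growth control well. Plates were incubated 18 h at 37 °C. MIC was the lowest concentration giving complete inhibition of visible growth. Each compound was tested at least twice.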

KB [7] = assay: Cytotoxicity against human KB cells at 1 uM; assay type: cell-based
Staphylococcus aureus [8] = assay: Antibacterial activity against Staphylococcus aureus ATCC 25923 after 18 hrs by broth microdilution method; assay type: functional; details: ATCC 25923, 18 h; summary of the method: as §2
MRC5 [9] = assay: Cytotoxicity against human MRC5 cells at 10 uM; assay type: cell-based; details: mrc5, 10 µM
Streptococcus mitis = assay: Antibacterial activity against Streptococcus mitis CIP 103335 after 18 hrs by broth microdilution method; assay type: functional; details: CIP 103335, 18 h
Summary of the method: as §3, with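 “broth […].” for “broth.”, “read after” for “incubated”, “with no” for “giving complete inhibition of”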

HCT-116 [10] = assay: Cytotoxicity against human HCT116 cells at 10 uM; assay type: cell-based; details: hct-116, 10 µM
Streptococcus pyogenes = assay: Antibacterial activity against Streptococcus pyogenes CIP 104226 after 18 hrs by broth microdilution method; assay type: functional; details: CIP 104226, 18 h; summary of the method: as §3
Haemophilus influenzae = assay: Antibacterial activity against Haemophilus influenzae ATCC 49766 after 18 hrs by broth microdilution method; assay type: functional; details: ATCC 49766, 18 h
Summary of the method: as §3, with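 “broth […].” for “broth.”, “read after” for “incubated”, “with no” for “giving complete inhibition of”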

Serratia marcescens = assay: microbe, parasite or virus in culture; details: CIP 103551, 18 h
Staphylococcus aureus [11] = assay: Antibacterial activity against methicillin-resistant Staphylococcus aureus CIP 65.25 after 18 hrs by broth microdilution method; assay type: functional; details: CIP 65.25, 18 h; summary of the method: as §3
Streptococcus agalactiae = assay: Antibacterial activity against Streptococcus agalactiae ATCC 12400 after 18 hrs by broth microdilution method; assay type: functional; details: ATCC 12400, 18 h; summary of the method: as §3
Klebsiella pneumoniae = assay: microbe, parasite or virus in culture; details: ATCC 35657, 18 h
Staphylococcus aureus [12] = assay: Antibacterial activity against Staphylococcus aureus ATCC 29213 after 18 hrs by broth microdilution method; assay type: functional; details: ATCC 29213, 18 h; summary of the method: as §2
Staphylococcus aureus [13] = assay: Antibacterial activity against Staphylococcus aureus CIP 65.6 after 18 hrs by broth microdilution method; assay type: functional; details: CIP 65.6, 18 h; summary of the method: as §2
Staphylococcus aureus [14] = assay: Antibacterial activity against vancomycin intermediate Staphylococcus aureus […] after 18 hrs by broth microdilution method; assay type: functional; summary of the method: as §3
[15] = test system: Staphylococcus epidermidis; assay: Antibacterial activity against Staphylococcus epidermidis ATCC 12228 after 18 hrs by broth microdilution method; assay type: functional; details: ATCC 12228, 18 h; summary of the method: as §2
Escherichia coli = assay: Antibacterial activity against Escherichia coli ATCC 25922 after 18 hrs by broth microdilution method; assay type: functional; details: ATCC 25922, 18 h; summary of the method: as §3
[16] = test system: Staphylococcus epidermidis; assay: Antibacterial activity against Staphylococcus epidermidis CIP 81.55 after 18 hrs by broth microdilution method; assay type: functional; details: CIP 81.55, 18 h; summary of the method: as §2
Staphylococcus aureus [17] = assay: Antibacterial activity against Staphylococcus aureus CIP 103428 after 18 hrs by broth microdilution method; assay type: functional; details: CIP 103428, 18 h; summary of the method: as §2
Enterococcus faecium = assay: Antibacterial activity against Enterococcus faecium CIP 54.32 after 18 hrs by broth microdilution method; assay type: functional; details: CIP 54.32, 18 h; summary of the method: as §3
[18] = test system: Staphylococcus epidermidis; assay: Antibacterial activity against Staphylococcus epidermidis CIP 103627 after 18 hrs by broth microdilution method; assay type: functional; details: CIP 103627, 18 h; summary of the method: as §2
Staphylococcus aureus [19] = assay: Antibacterial activity against Staphylococcus aureus ATCC 9144 after 18 hrs by broth microdilution method; assay type: functional; details: ATCC 9144, 18 h; summary of the method: as §2
Pseudomonas aeruginosa = assay: microbe, parasite or virus in culture; details: CIP 5933, 18 h
HCT-116 [20] = assay: Cytotoxicity against human HCT116 cells at 1 uM; assay type: cell-based; details: hct-116, 1 µM
Enterobacter cloacae = assay: microbe, parasite or virus in culture; details: ATCC 13047, 18 h
Enterococcus faecalis = assay: Antibacterial activity against Enterococcus faecalis ATCC 29212 after 18 hrs by broth microdilution method; assay type: functional; details: ATCC 29212, 18 h; summary of the method: as §3

| SMILES | Activity (KB [1]) | MIC (Streptococcus pneumoniae [2]) [µg/mL] | Activity (MRC5 [3]) | MIC (Acinetobacter baumannii) [µg/mL] | MIC (Staphylococcus aureus [4]) [µg/mL] | MIC (Streptococcus pneumoniae [5]) [µg/mL] | MIC (Staphylococcus aureus [6]) [µg/mL] | Activity (KB [7]) | MIC (Staphylococcus aureus [8]) [µg/mL] | Activity (MRC5 [9]) | MIC (Streptococcus mitis) [µg/mL] | Activity (HCT-116 [10]) | MIC (Streptococcus pyogenes) [µg/mL] | MIC (Serratia marcescens) [µg/mL] | MIC (Staphylococcus aureus [11]) [µg/mL] | MIC (Streptococcus agalactiae) [µg/mL] | MIC (Klebsiella pneumoniae) [µg/mL] | MIC (Staphylococcus aureus [12]) [µg/mL] | MIC (Staphylococcus aureus [13]) [µg/mL] | MIC (Staphylococcus aureus [14]) [µg/mL] | further results |
| --- | --- | --- | --- | --- | --- | --- | --- | --- | --- | --- | --- | --- | --- | --- | --- | --- | --- | --- | --- | --- | --- |
| Cl.Cl.NCC(NO)c1c[nH]c2ccccc12 (stereo unspecified) | Non-toxic | > 128 | Non-toxic | > 128 | 32 | > 128 | 64 | Non-toxic | 32 | Non-toxic | > 128 | Non-toxic | > 128 | > 128 | 64 | > 128 | > 128 | 32 | 32 | 32 | MIC (Haemophilus influenzae): > 128 µg/mL; MIC [15]: 32 µg/mL; MIC (Escherichia coli): > 128 µg/mL; MIC [16]: 32 µg/mL; MIC (Staphylococcus aureus [17]): 32 µg/mL; MIC (Enterococcus faecium): > 128 µg/mL; MIC [18]: 32 µg/mL; MIC (Staphylococcus aureus [19]): 32 µg/mL; MIC (Pseudomonas aeruginosa): > 128 µg/mL; Activity (HCT-116 [20]): Non-toxic; MIC (Enterobacter cloacae): > 128 µg/mL; MIC (Enterococcus faecalis): > 128 µg/mL |
| Cl.Cl.NCC(NO)c1c[nH]c2cc(Br)ccc12 (stereo unspecified) | Non-toxic | 64 | Non-toxic | 64 | 16 | 64 | 16 | Non-toxic | 16 | Non-toxic | 128 | Non-toxic | 128 | 64 | 16 | 128 | 64 | 16 | 16 | 16 | MIC [15]: 16 µg/mL; MIC (Escherichia coli): 32 µg/mL; MIC [16]: 16 µg/mL; MIC (Staphylococcus aureus [17]): 16 µg/mL; MIC (Enterococcus faecium): > 128 µg/mL; MIC [18]: 16 µg/mL; MIC (Staphylococcus aureus [19]): 16 µg/mL; MIC (Pseudomonas aeruginosa): 64 µg/mL; Activity (HCT-116 [20]): Non-toxic; MIC (Enterobacter cloacae): 64 µg/mL; MIC (Enterococcus faecalis): > 128 µg/mL |
| Cl.Cl.NCC(NO)c1c[nH]c2cccc(Br)c12 (stereo unspecified) | Non-toxic | 128 | Non-toxic | > 128 | 32 | 128 | 32 | Non-toxic | 32 | Non-toxic | 128 | Non-toxic | 128 | > 128 | 32 | 128 | > 128 | 32 | 32 | 32 | MIC [15]: 32 µg/mL; MIC (Escherichia coli): 128 µg/mL; MIC [16]: 32 µg/mL; MIC (Staphylococcus aureus [17]): 32 µg/mL; MIC (Enterococcus faecium): > 128 µg/mL; MIC [18]: 32 µg/mL; MIC (Staphylococcus aureus [19]): 32 µg/mL; MIC (Pseudomonas aeruginosa): > 128 µg/mL; Activity (HCT-116 [20]): Non-toxic; MIC (Enterobacter cloacae): > 128 µg/mL; MIC (Enterococcus faecalis): > 128 µg/mL |
| Cl.Cl.NCC(NO)c1c[nH]c2ccc(F)cc12 (stereo unspecified) | Non-toxic | 64 | Non-toxic | 32 | 8 | 64 | 16 | Non-toxic | 8 | Non-toxic | 32 | Non-toxic | 32 | 32 | 16 | 32 | 32 | 8 | 8 | 8 | MIC (Haemophilus influenzae): > 128 µg/mL; MIC [15]: 8 µg/mL; MIC (Escherichia coli): 32 µg/mL; MIC [16]: 8 µg/mL; MIC (Staphylococcus aureus [17]): 8 µg/mL; MIC (Enterococcus faecium): 64 µg/mL; MIC [18]: 8 µg/mL; MIC (Staphylococcus aureus [19]): 8 µg/mL; MIC (Pseudomonas aeruginosa): 32 µg/mL; Activity (HCT-116 [20]): Non-toxic; MIC (Enterobacter cloacae): 32 µg/mL; MIC (Enterococcus faecalis): 64 µg/mL |
